Data reported in ChEMBL document CHEMBL4819003, “Optimization of novel oxidative DIMs as Nur77 modulators of the Nur77-Bcl-2 apoptotic pathway” (Eur J Med Chem, 2021).
Calls of active or inactive are those of the source. No cut-off for these calls is given here.

Experiments:
[1] = Volume of distribution at steady state in male Sprague-Dawley rat at 0.5 mg/kg, iv measured for 36 hrs by LC-MS/MS analysis; format: ADME, organism-based; conditions: in vivo, read-out: Vdss
How it was run: (§1)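 Sprague-Dawley rats (200–220 g), three males and three females per route group. Dosed 5 mg/kg orally or 0.5 mg/kg IV as a solution in DMSO/T-80/H2O (1:5:94 by volume). Heparinized blood was drawn from 5 min to 36 h after IV and 1–36 h after oral dosing. Plasma was protein-precipitated with methanol (2% HCl) plus carbamazepine internal standard and assayed by LC-MS/MS. Parameters were taken from concentration-time data; n = 3 per sex, mean ± SD.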

[2] = Half life in female Sprague-Dawley rat at 0.5 mg/kg, iv measured for 36 hrs by LC-MS/MS analysis; format: ADME, organism-based; conditions: in vivo
[3] = Half life in female Sprague-Dawley rat at 5 mg/kg, po measured for 36 hrs by LC-MS/MS analysis; format: ADME, organism-based; conditions: in vivo
[4] = Tmax in female Sprague-Dawley rat at 5 mg/kg, po measured for 36 hrs by LC-MS/MS analysis; format: ADME, organism-based; conditions: in vivo; how it was run: as §1
[5] = Cmax in male Sprague-Dawley rat at 0.5 mg/kg, iv measured for 36 hrs by LC-MS/MS analysis; format: ADME, organism-based; design: route intravenous, dose 0.5 mg/kg, time 36 hrs; conditions: in vivo
[6] = Volume of distribution at steady state in female Sprague-Dawley rat at 0.5 mg/kg, iv measured for 36 hrs by LC-MS/MS analysis; format: ADME, organism-based; conditions: in vivo; how it was run: as §1
[7] = MRT(0 to t) in female Sprague-Dawley rat at 5 mg/kg, po measured for 36 hrs by LC-MS/MS analysis; format: ADME, organism-based; conditions: in vivo
[8] = AUC (0 to t) in female Sprague-Dawley rat at 0.5 mg/kg, iv measured for 36 hrs by LC-MS/MS analysis; format: ADME, organism-based; design: dose 0.5 mg/kg, time 36 hrs; conditions: in vivo
How it was run: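 Sprague-Dawley rats (200–220 g), three per sex per route, were dosed at 0.5 mg/kg IV or 5 mg/kg PO in DMSO/Tween-80/water (1:5:94). Heparinized blood was drawn from 5 min to 36 h after IV dosing and from 1 h to 36 h after oral dosing. Plasma was deproteinized with methanol (2% HCl) plus carbamazepine internal standard, measured by LC-MS/MS, and reported as mean ± SD.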

[9] = tested on: MEF; assay: Induction of apoptosis in mouse MEF cells lacking Nur77 assessed as PARP cleavage at 0.5 uM measured after 6 hrs by western blot assay; format: functional, cell-based
How it was run: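 Wild-type, Nur77−/− or Bcl-2−/− mouse embryonic fibroblasts grown in DMEM with 10% FBS and treated with 0.5 µM for 6 h. PARP cleavage detected by western blot, primary antibodies at 1:1000, ECL.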

[10] = Toxicity in mammary tumor MMTV-PyMT mouse model assessed as changes in body weight at 3 mg/kg, po administered daily for 14 days; format: organism-based; conditions: in vivo, 336 h, time 14 day
How it was run: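 Female MMTV-PyMT transgenic mice (FVB/N background), 12 weeks old, randomized n = 6 per group. They received daily oral gavage of 3 mg/kg for 14 days. Drug was dissolved in DMSO and diluted with saline containing 5.0% Tween-80 to 3 mg/mL final. Body weight was recorded after 14 days against untreated controls, mean ± SD.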

[11] = AUC (0 to t) in male/female Sprague-Dawley rat at 0.5 mg/kg, iv measured for 36 hrs by LC-MS/MS analysis; format: ADME, organism-based; design: dose 0.5 mg/kg, time 36 hrs; conditions: both, in vivo
How it was run: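 Four Sprague-Dawley rats per route (2 male, 2 female; 200–220 g) received 0.5 mg/kg IV or 5 mg/kg PO in DMSO/Tween-80/water (1:5:94). Heparinized blood was taken at 5 min–36 h after IV dosing and at 0.5, 1, 3, 4, 6, 8, 10, 12, 24 and 36 h after oral dosing. Methanol (2% HCl) precipitation with carbamazepine internal standard preceded LC-MS/MS; values are mean ± SD.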

[12] = Tmax in male/female Sprague-Dawley rat at 5 mg/kg, po measured for 36 hrs by LC-MS/MS analysis; format: ADME, organism-based; conditions: both, in vivo
How it was run: (§2)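 Sprague-Dawley rats (200–220 g), four per route group (2 male, 2 female), given 0.5 mg/kg IV or 5 mg/kg orally in DMSO/T-80/H2O (1:5:94). Heparinized blood was sampled at 5 min–36 h after IV and at 0.5, 1, 3, 4, 6, 8, 10, 12, 24 and 36 h after oral dosing. Plasma was methanol (2% HCl)-precipitated with carbamazepine internal standard and quantified by LC-MS/MS. Parameters reported as mean ± SD.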

[13] = Volume of distribution at steady state in male/female Sprague-Dawley rat at 0.5 mg/kg, iv measured for 36 hrs by LC-MS/MS analysis; format: ADME, organism-based; conditions: in vivo; how it was run: as §2
[14] = Half life in male/female Sprague-Dawley rat at 0.5 mg/kg, iv measured for 36 hrs by LC-MS/MS analysis; format: ADME, organism-based; conditions: both, in vivo
[15] = Half life in male/female Sprague-Dawley rat at 5 mg/kg, po measured for 36 hrs by LC-MS/MS analysis; format: ADME, organism-based; conditions: both, in vivo

Vd [1]	half-life [2]	half-life [3]	Tmax [4]	Cmax [5]	Vdss [6]	MRT last at 36 h [7]	AUC(0-t) at 36 h [8]	AUC(0-t) at 36 h [11]	Tmax [12]	Vdss [13]	half-life [14]	half-life [15]	SMILES	Activity [9]	Activity [10]
2.56 L/kg	5.91 h	6.81 h	5.33 h	880 ng/mL	2.38 L/kg	14.5 h	1730 ng·h/mL						CS(=O)(=O)[O-].FC(F)(F)c1ccc([C+](c2c[nH]c3ccccc23)c2c[nH]c3ccccc23)cc1		
								501 ng·h/mL	3 h	3.69 L/kg	2.66 h	4.49 h	CS(=O)(=O)[O-].Cn1cc([C+](c2ccc(C(F)(F)F)cc2)c2c[nH]c3ccccc23)c2ccccc21	inactive	Non-Toxic
